Results as given in article PMC9930943 (Asian Pacific Journal of Cancer Prevention : APJCP, 2022).
Read-outs that look alike come from different tables or passages of the source.

Columns and labels:
[1] = system: U-87MG cells; test: PI staining cell cycle analysis by flow cytometry; type: cell-based, human; details: 11.91 µM, 24 hours
Method in brief: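 6 × 10⁵ U-87MG cells/well attached for 24 h, then given 11.91 µM for 24 h. Detached with trypsin-EDTA at 37°C for 2 min, fixed in cold 70% ethanol for 1 h. Stained 30 min at RT in the dark in 1 ml 0.1% sodium citrate with 0.05 mg PI and 50 µg RNase. Sub-G1, G0/G1, S and G2/M percentages by flow cytometry.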

[2] = system: AGO1522 cells; test: MTT cell viability assay, AGO1522; type: cell-based, human; details: for IC50: Homo sapiens, Skin fibroblast
Method in brief: (§1)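 U-87MG (RPMI-1640, 7.5 × 10³ cells/well, 24 h attachment) and AGO1522 (low-glucose DMEM) grown with 10% FBS and pen/strep at 37°C, 5% CO₂. DMSO stocks diluted in medium to 3, 6.25, 12.5, 25, 50 and 100 µM, for 24 and 48 h. MTT 5 mg/ml for 4 h, formazan dissolved in DMSO, A570 nm. Viability relative to untreated cells; IC50 calculated. Triplicates, three experiments.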

[3] = system: intracellular ROS in U-87MG cells; test: Intracellular ROS assay with DCFH-DA probe; type: cell-based, human; details: 11.91 M (so in the source), 12 hours, P < 0.01
Method in brief: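 6 × 10⁵ U-87MG cells/well attached for 24 h, then given 11.91 µM for 12 h. Loaded with DCFH-DA (10 µM final) in serum-free medium for 30 min at 37°C in the dark and washed twice with RPMI 1640. DCF fluorescence of 1 × 10⁴ cells read on a fluorescence plate reader as RFU. Three independent experiments.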

[4] = system: caspase-3 activity in U-87MG cells; test: Caspase-3/CPP32 fluorometric activity assay; type: cell-based, human; details: 11.91 µM, 24 hours (method: 12 hours), P<0.01
[5] = system: U-87MG cells; test: MTT cell viability assay, U-87MG; type: cell-based; details: Homo sapiens
Method in brief: as §1

[6] = 24 h, read-out: IC50 AGO1522 24 hours
[7] = 48 h, read-out: IC50 AGO1522 48 hours
[8] = 24 h, read-out: IC50 U-87MG 24 hours
[9] = 48 h, read-out: IC50 U-87MG 48 hours

Row | Molecule | cells in G1 [1] [%] | effects on normal skin cells of AGO1522 ([2]; AGO1522 cells, in words) | level of ROS compared to unexposed cells [3] | caspase 3 activation compared to unexposed cells [4] | IC50 [2, 6] [µM] | IC50 [2, 7] [µM] | IC50 [5, 8] [µM] | IC50 [5, 9] [µM]
1 | 5-(6-bromo-2-chloroquinolin-3-yl)-9a-hydroxy-8,8-dimethyl-4-nitro-2,3,5,5a,7,8,9,9a-octahydroimidazo[1,2-a]quinolin-6(1H)-one [5c] | 41 | minimal effects | significantly higher | significant increase | – | – | – | –
2 | CC(=O)O[C@H]1C(=O)[C@@]2(C)[C@H]([C@H](OC(=O)c3ccccc3)[C@]3(O)C[C@H](OC(=O)[C@H](O)[C@@H](NC(=O)c4ccccc4)c4ccccc4)C(C)=C1C3(C)C)[C@]1(OC(C)=O)CO[C@@H]1C[C@@H]2O [Paclitaxel, reference compound] | – | – | – | – | 42.9 ± 1.42 | 25.8 ± 1.09 | 17.4 ± 0.85 | 42.2 ± 0.78
3 | O=c1[nH]c(O)c(C2C([N+](=O)[O-])=C3NCCN3c3nc4cc(Cl)ccc4cc32)c(=O)[nH]1 (stereo not drawn) [5e, 5-(9-chloro-4-nitro-1,2,3,5-tetrahydrobenzo[g]imidazo[1,2-a] [1,8]naphthyridin-5-yl) -6-hydroxypyrimidine-2,4 (1H, 3H) -dione] | – | – | – | – | 43 ± 0.89 | 22.9 ± 0.95 | 22.6 ± 0.84 | 16.3 ± 1.03
